A selection: hits, their analogues and other compounds. The true share with any hit is near 1.5%.
mABHD4 FP: inhibitors of mouse ABHD4. Q8VD66. purified mABHD4, FP-Rh probe fluorescence polarization. inhibition, % at 8.92 µM. 370,000 tested, 0.54% active;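 active = inhibition exceeding the mean over every tested compound plus 3 SD, cut at about 30% in these data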
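Test system: mABHD4 protein | Buffer or medium: HEPES pH 7.0 buffer, 150 mM NaCl, 0.01% Pluronic F-127 | Probe or stimulus: FP-Rh fluorescent activity-based probe, added after compound pre-incubation | Timing: Pre-incubation 45 min, probe exposure 60 min, at 25 °C | Technique: Fluorescence polarization, excitation 525 nm, emission 598 nm, BODIPY TMR filters | Repeats: Single well per compound (singlicate)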
HTRA1 inhibitor: inhibitors of human serine peptidase HTRA1 | recombinant HTRA1, FP-rhodamine activity-based probe, fluorescence polarization | inhibition, % at 5.96 µM | 340,000 tested, 0.5% active | AID 504803; in the data active = inhibition above about 36%
DAGLB inh: blocks human DAGLB lipase activity | AID 504411 | HEK293T DAGLB membrane lysate, EnzChek fluorogenic substrate | inhibition, % at 5.17 µM | 340,000 tested, 0.059% active; in the data active = inhibition above about 34%
Target sequence (Q8NCG7 whole entry, looked up): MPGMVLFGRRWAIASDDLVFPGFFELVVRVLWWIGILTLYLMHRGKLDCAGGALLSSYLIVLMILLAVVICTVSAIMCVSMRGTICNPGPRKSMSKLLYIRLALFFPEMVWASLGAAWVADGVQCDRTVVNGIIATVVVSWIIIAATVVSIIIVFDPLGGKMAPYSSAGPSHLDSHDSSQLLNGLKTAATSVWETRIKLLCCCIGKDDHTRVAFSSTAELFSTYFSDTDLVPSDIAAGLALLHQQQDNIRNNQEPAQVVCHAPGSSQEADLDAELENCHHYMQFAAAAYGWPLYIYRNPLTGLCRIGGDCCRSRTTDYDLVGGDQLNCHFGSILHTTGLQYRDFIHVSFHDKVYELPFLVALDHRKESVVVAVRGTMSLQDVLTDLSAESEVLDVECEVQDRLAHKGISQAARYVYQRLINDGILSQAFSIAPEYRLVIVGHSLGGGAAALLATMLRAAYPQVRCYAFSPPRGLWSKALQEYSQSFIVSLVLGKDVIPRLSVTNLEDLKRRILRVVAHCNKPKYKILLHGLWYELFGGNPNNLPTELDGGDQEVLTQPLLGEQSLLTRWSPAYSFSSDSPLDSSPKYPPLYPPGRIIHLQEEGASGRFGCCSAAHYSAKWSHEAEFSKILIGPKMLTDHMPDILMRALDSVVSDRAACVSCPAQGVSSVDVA
TCR CD3 inh: human TCR-CD3 binding inhibition | TAMRA-labeled TCR probe fluorescence, biochemical | inhibition, % at 9.4 µM | 360,000 tested, 0.37% active; in the data active = inhibition above about 19%;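 also: recombinant mutant TCR 2C K166C tagged with TAMRA read by polarization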
SIAE inh: inhibitors of human sialic acid acetylesterase SIAE. Q9HAT2. 370,000 tested, 0.69% active. inhibition, % at 9.66 µM. SIAE FP-Rh probe binding, fluorescence polarization. AID 1053197;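 active = inhibition above a cutoff: mean of compounds within the control limits plus 3 SD of those, cut at about 17% in these data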
SIAE confirm: human SIAE inhibition, confirmation; shares compounds with SIAE inh; SIAE FP-Rh activity-based probe, fluorescence polarization; inhibition, % at 9.66 µM; 2,300 tested, 13% active;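 active = mean inhibition of the replicates above the hit cutoff set in the primary screen, cut at about 17% in these data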;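 also: inhibitors lower polarization as more probe stays unbound to SIAE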
Large screens that a line does not name were inactive (follow-up assays come after a bar, where shown).

O=S(=O)(/N=S1\CC=CCN1S(=O)(=O)c1ccccc1)c1ccccc1 (configuration not stated)	SIAE inh 20 | SIAE confirm inactive
Cc1cc(/C=N/Nc2ccc([N+](=O)[O-])cn2)c(C)n1-c1ccccc1	none
CCc1cccc(C)c1NC(=O)COC(=O)c1cc([N+](=O)[O-])ccc1N1CCOCC1	SIAE inh 19 | SIAE confirm inactive
COc1ccc2c(c1OC)C(=O)N1c3ccccc3N=C(c3ccc([N+](=O)[O-])cc3)CC21 (configuration not stated)	SIAE inh 21 | SIAE confirm inactive
CCCN1C(=O)c2cccc3c(N4CCCCC4)ccc(c23)C1=O	SIAE inh 20 | SIAE confirm inactive
COc1ccc(C(CC(=O)O)NC(=O)COc2ccc(C)cc2)cc1OC (configuration not stated)	SIAE inh 19 | SIAE confirm inactive
Cc1ccc(-n2nc(C)c3c2OC(N)=C(C#N)C3c2ccncc2)cc1 (configuration not stated)	SIAE inh 19 | SIAE confirm inactive
NC(=O)c1ccc(Nc2ccc([N+](=O)[O-])cc2[N+](=O)[O-])cc1	none
CC(=O)NNC(=O)CCn1nnc(-c2ccc(Cl)cc2)n1	SIAE inh 21 | SIAE confirm inactive
CCCN1C(=O)c2[nH]nc(-c3ccccc3)c2C1c1ccc(Br)cc1 (configuration not stated)	none (no result: HTRA1 inhibitor, DAGLB inh)
Cc1ccc(C(=O)Nc2ccc(C(=O)N/N=C/c3c[nH]c4ccccc34)cc2)cc1	none
C=CCNc1cccc2c1S(=O)(=O)N[C@H](Cc1ccccc1)CO2	none (no result: HTRA1 inhibitor, DAGLB inh)
O=C(COC(=O)c1c2c(nc3ccccc13)/C(=C/c1cccc([N+](=O)[O-])c1)CCC2)NC1CCS(=O)(=O)C1 (configuration not stated)	none
COc1ccc(/C(C)=N/Nc2cccc(C(=O)O)c2)cc1OC	none
Cc1cc(C)n2c(Nc3ccc4c(c3)OCCO4)c(-c3ccc(C)o3)nc2n1	SIAE inh 17 | SIAE confirm inactive
CC(C)Nc1nc(NCCOc2ccccc2Cl)c2sc(-c3ccccc3)cc2n1	SIAE inh 19 (no result: HTRA1 inhibitor, DAGLB inh) | SIAE confirm 20
Nc1ncnc2c1ncn2[C@@H]1O[C@H](C(=O)NCc2ccc3c(c2)OCO3)[C@@H](O)[C@H]1O	SIAE inh 71 (no result: HTRA1 inhibitor, DAGLB inh) | SIAE confirm 76
Cc1ccccc1C(=O)N1CCC[C@@H]1C(=O)N1CCC[C@H]1C(=O)NCc1ccccc1	none (no result: HTRA1 inhibitor, DAGLB inh)
COc1cc(S(=O)(=O)NCCCN2CCOCC2)ccc1-n1cnnn1	SIAE inh 17 | SIAE confirm inactive
CCOC(=O)c1sc(=S)[nH]c1C	SIAE inh 18 | SIAE confirm inactive
Cc1ccc(C(=O)NCCN2C(=O)C3C4C=CC(C4)C3C2=O)cc1 (configuration not stated)	none (no result: HTRA1 inhibitor, DAGLB inh, TCR CD3 inh)
COc1ccccc1CNc1nc(NC(C)C)nc2cc(-c3ccccc3)sc12	SIAE inh 22 (no result: HTRA1 inhibitor, DAGLB inh) | SIAE confirm 28
COc1cccc(CC(=O)NCC2CCN(C(=O)C(=O)c3cccs3)CC2)c1	none (no result: HTRA1 inhibitor, DAGLB inh)
COc1cccc(CNC(=O)[C@H]2CCCN2C(=O)C2CCCN2C(=O)c2ccc(OC)c(F)c2)c1 (some centres not stated)	none (no result: HTRA1 inhibitor, DAGLB inh)
COc1cc(/C=C/C(=O)O)cc(S(=O)(=O)N2CCc3ccccc32)c1OC	SIAE inh 19 | SIAE confirm inactive
O=C1c2cccc3c(N4CCCCC4)ccc(c23)C(=O)N1c1ccccn1	none
COCCNc1nc(NCCOC)c2sc(-c3ccccc3)cc2n1	none (no result: HTRA1 inhibitor, DAGLB inh)
Cc1[nH]c2ccccc2c1/C=N/NC(=S)NCc1ccccc1	SIAE inh 22 | SIAE confirm 19
CN(C)NC(=S)NC(=O)C12CC3CC(CC(C3)C1)C2	none
CCCCCC(=O)Nc1ccc2oc(-c3cncc(Br)c3)nc2c1	SIAE inh 36 | SIAE confirm inactive
C=CCN1C(=O)c2n[nH]c(C(C)C)c2C1c1ccc2c(c1)OCO2 (configuration not stated)	none (no result: HTRA1 inhibitor, DAGLB inh)
O=C(CCn1c2c(c3ccccc31)CCCC2)NNC(=O)c1cccc([N+](=O)[O-])c1	SIAE inh 18 | SIAE confirm inactive
O=c1ccc2ccc(O)cc2o1	none
Cc1nn(-c2ccccc2)c(Cl)c1C1C(C#N)=C(N)Oc2c1c(C)nn2-c1ccccc1 (configuration not stated)	none
CCN1CCN(C(=O)c2ccc(N3CC4CC(C3)c3cccc(=O)n3C4)c(NC(=O)c3cc(OC)cc(OC)c3)c2)CC1 (configuration not stated)	SIAE inh 27 | SIAE confirm inactive
COc1ccc(C2=NN(c3ccccc3)C(=O)/C2=C\c2ccc(O)c(OC)c2)cc1	SIAE inh 19 | SIAE confirm inactive
CCCCS(=O)(=O)N1CCCc2nc(C)c(C)cc21	none (no result: HTRA1 inhibitor, DAGLB inh)
O=C(N[C@H](C(=O)N1CCC[C@H]1C(=O)NCc1ccccc1)c1ccccc1)c1ccc(Cl)cc1Cl	none (no result: HTRA1 inhibitor, DAGLB inh)
O=C(NNC(=S)NC(=O)c1ccccc1[N+](=O)[O-])c1ccccc1O	none (no result: HTRA1 inhibitor, DAGLB inh)
CCn1c(SCC(=O)Nc2ccc(C(=O)OC)cc2)nnc1-c1cccc(Cl)c1	none (no result: HTRA1 inhibitor, DAGLB inh, TCR CD3 inh)
COc1ccc(C2CC(=O)C(c3cc(OC)c(OC)c(OC)c3)=CN2Cc2ccccc2)cc1 (configuration not stated)	none (no result: HTRA1 inhibitor, DAGLB inh)
COc1ccc(C(C)(C)C)cc1NC(=O)Nc1ccc2c(c1)OCO2	SIAE inh 21 | SIAE confirm inactive
Cc1cc2c(c(=O)o1)[C@@]1(C(=O)N(c3ccccc3)c3ccccc31)C1=C(CCCC1=O)O2	none (no result: HTRA1 inhibitor, DAGLB inh)
COc1ccccc1C(=O)N1CCN(C(=O)[C@H]2O[C@@H](n3cnc(C(N)=O)n3)[C@H](O)[C@@H]2O)CC1	SIAE inh 19 (no result: HTRA1 inhibitor, DAGLB inh) | SIAE confirm inactive
COc1cc(NC(=O)c2ccccc2F)c(OC)cc1NC(=O)CN1CCOCC1	SIAE inh 17 | SIAE confirm inactive
CC(=O)COc1ccc2c(C)c(C)c(=O)oc2c1	none
CCCc1nc2ccccc2c(C(=O)OCC(=O)NCc2ccco2)c1CC	none
Cc1ccc(NC(=S)N/N=C/c2c(C)[nH]c3ccccc23)cc1	SIAE inh 38 | SIAE confirm 38
COc1cc(Cl)ccc1OCc1cc(C(=O)N2C[C@H]3CC[C@H]2C3)no1	none
COCCN(Cc1ccc(C)cc1)C(=O)[C@H]1O[C@@H](n2cnc(C(N)=O)n2)[C@H](O)[C@@H]1O	SIAE inh 21 (no result: HTRA1 inhibitor, DAGLB inh) | SIAE confirm 20
COc1ccc(-c2cc(-c3c(O)c(OC)c4occc4c3OC)[nH]n2)cc1OC	SIAE inh 19 | SIAE confirm inactive
NS(=O)(=O)c1ccc(N/N=C/c2ccc(O)cc2O)c([N+](=O)[O-])c1	none
Cc1ccc(NC(=S)NNC(=S)Nc2ccc(C)cc2C)cc1	SIAE inh 18 | SIAE confirm inactive
